Results taken from ChEMBL document CHEMBL4024777, “Discovery of LY3104607: A Potent and Selective G Protein-Coupled Receptor 40 (GPR40) Agonist with Optimized Pharmacokinetic Properties to Support Once Daily Oral Treatment in Patients with Type 2 Diabetes Mellitus” (J Med Chem, 2018).
In brackets after ≈: the same amount, converted by molar mass.

Key:
[1] = molecular target: T1, Free fatty acid receptor 1 (Homo sapiens, UniProt O14842); test: Competitive displacement of [3H]-TAK-875 from full length human recombinant GPR40 expressed in HEK293 cell membranes after 2 hrs by scintillation counting
T1 sequence (O14842 whole entry): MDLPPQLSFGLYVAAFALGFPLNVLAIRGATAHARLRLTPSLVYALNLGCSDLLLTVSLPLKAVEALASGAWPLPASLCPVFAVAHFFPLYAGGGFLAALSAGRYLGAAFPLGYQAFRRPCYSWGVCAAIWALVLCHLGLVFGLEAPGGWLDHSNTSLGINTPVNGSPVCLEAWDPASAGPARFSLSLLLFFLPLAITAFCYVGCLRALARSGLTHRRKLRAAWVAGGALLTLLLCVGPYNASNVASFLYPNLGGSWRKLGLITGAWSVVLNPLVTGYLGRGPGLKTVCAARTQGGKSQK
In short: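 Binding was measured as competitive inhibition of [3H]-TAK875 (fasiglifam) binding to membranes from cells overexpressing recombinant human GPR40. Ki is reported with SEM and n.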

[2] = molecular target: T1, Free fatty acid receptor 1; test: Agonist activity at human GPR40 receptor expressed in HEK293 cells assessed as increase in intracellular calcium flux after 2.5 hrs measured over 3 mins by calcium 4 dye-based FLIPR assay; type: functional, cell-based
In short: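 Calcium flux was read by FLIPR in cells carrying recombinant human GPR40. Percent stimulation is relative to the response to 100 µM linoleic acid. EC50 is reported with SEM and n.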

[3] = molecular target: T1, Free fatty acid receptor 1; test: Agonist activity at human GPR40 receptor expressed in HEK293 cells assessed as increase in intracellular calcium flux after 2.5 hrs measured over 3 mins by calcium 4 dye-based FLIPR assay relative to linoleic acid; type: functional, cell-based
In short: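 Human GPR40 calcium flux was read on FLIPR. Percent stimulation is expressed against the response to 100 uM linoleic acid.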

[4] = Dissociation constant, pKa of the compound; type: physicochemical
[5] = Metabolic stability in rat microsomes assessed as compound metabolized after 30 mins; type: ADME, Microsome; details: read-out: Drug metabolism
In short: (§1)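 Compound incubated 30 min with liver microsomes from mouse, rat, dog or human. Percent of compound metabolized recorded, as mean (SEM, n).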

[6] = Metabolic stability in dog microsomes assessed as compound metabolized after 30 mins; type: ADME, Canis lupus familiaris, Microsome; details: read-out: Drug metabolism; in short: as §1
[7] = Intrinsic clearance in human microsomes; type: ADME, Microsome
[8] = Intrinsic clearance in human hepatocytes; type: ADME, cell-based, Hepatocyte
[9] = Clearance in type 2 diabetes patient; type: ADME; details: human, in vivo
[10] = Volume of distribution in type 2 diabetes patient; type: ADME; details: human, in vivo
[11] = Aqueous solubility of the compound at pH 7.4; type: physicochemical
In short: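 Solubility was measured by DMSO/aqueous precipitation at pH 7.4 and reported as the last soluble concentration.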

[12] = system: Rattus norvegicus; test: Antidiabetic activity in po dosed Zucker fa/fa rat assessed as reduction in blood glucose AUC administered daily for 21 days followed by OGTT at 1 hr after compound dosing and measured 60 mins post glucose challenge by oral glucose tolerance test; type: functional
[13] = Drug metabolism in rat hepatocytes assessed as glucuronidation; type: ADME, cell-based, Hepatocyte
[14] = Drug metabolism in mouse hepatocytes assessed as glucuronidation; type: ADME, cell-based, Hepatocyte
[15] = Drug metabolism in dog hepatocytes assessed as glucuronidation; type: ADME, cell-based, Canis lupus familiaris, Hepatocyte
[16] = Drug metabolism in rat hepatocytes assessed as desmethylation; type: ADME, cell-based, Hepatocyte
[17] = Drug metabolism in mouse hepatocytes assessed as desmethylation; type: ADME, cell-based, Hepatocyte
[18] = Drug metabolism in dog hepatocytes assessed as desmethylation; type: ADME, cell-based, Canis lupus familiaris, Hepatocyte
[19] = Lipophilicity, log P of the compound; type: physicochemical; details: octanol/water
[20] = Metabolic stability in mouse microsomes assessed as compound metabolized after 30 mins; type: ADME, Microsome; details: read-out: Drug metabolism; in short: as §1
[21] = Metabolic stability in human microsomes assessed as compound metabolized after 30 mins; type: ADME, Microsome; details: read-out: Drug metabolism; in short: as §1
[22] = Drug metabolism in rat hepatocytes assessed as oxidation; type: ADME, cell-based, Hepatocyte
[23] = Drug metabolism in mouse hepatocytes assessed as oxidation; type: ADME, cell-based, Hepatocyte
[24] = Drug metabolism in dog hepatocytes assessed as oxidation; type: ADME, cell-based, Canis lupus familiaris, Hepatocyte
[25] = Drug metabolism in rat hepatocytes assessed as N-dealkylation; type: ADME, cell-based, Hepatocyte
[26] = Drug metabolism in mouse hepatocytes assessed as N-dealkylation; type: ADME, cell-based, Hepatocyte
[27] = Drug metabolism in dog hepatocytes assessed as N-dealkylation; type: ADME, cell-based, Canis lupus familiaris, Hepatocyte

Ki [1] [nM] | EC50 [2] [nM] | %max [3] [%] | pKa [4] | metabolised at 0.5 h [5] [%] | metabolised at 0.5 h [6] [%] | K [7] [h⁻¹] | K [8] [h⁻¹] | clearance [9] [mL/min] | Vd [10] [L] | solubility [11] [µM] | Drug metabolism [13] | Drug metabolism [14] | Drug metabolism [15] | Compound | ED90 [12] [mg/kg] | also measured
27 | 3 | 51 | 3.4 to 6 | 62 | 18 | 0.0048 | 0.17 | 183 to 233 | 244 to 358 | > 100 | Metabolite_Detected | Metabolite_Detected | Metabolite_Detected | CC#C[C@@H](CC(=O)O)c1ccc(OCc2ccc(CN3CCCc4cccc(OC)c43)s2)cc1 | 3.3 | Drug metabolism [16]: Metabolite_Detected; Drug metabolism [17]: Metabolite_Detected; Drug metabolism [18]: Metabolite_Detected
8.2 | 8 | 50 | 3.4 to 7.9 | 98 | 93 | 0.109 | 0.23 | 517 to 717 | 443 to 885 | 70 to 89 (≈ 34 to 43.2 µg/mL) | Metabolite_Detected | Metabolite_Detected | Metabolite_Detected | CC#C[C@@H](CC(=O)O)c1ccc(OCc2ccc(N3CCC4(CCc5ccccc54)CC3)s2)cc1 | 14.2 | logP [19]: 5; metabolised at 0.5 h [20]: 98%; metabolised at 0.5 h [21]: 44%; Drug metabolism [22]: Metabolite_Detected; Drug metabolism [23]: Metabolite_Detected; Drug metabolism [24]: Metabolite_Detected; Drug metabolism [25]: Metabolite_Detected; Drug metabolism [26]: Metabolite_Detected; Drug metabolism [27]: Metabolite_Detected
